Source: ChEMBL document CHEMBL4270599, “Synthesis of a 3'-C-ethynyl-β-d-ribofuranose purine nucleoside library: Discovery of C7-deazapurine analogs as potent antiproliferative nucleosides” (Eur J Med Chem, 2018)

These compounds were tested on Vaccinia virus (assay: Antiviral activity against Vaccinia virus Lederle infected in HELF cells assessed as inhibition of virus-induced cytopathogenicity). Settings: Orthopoxvirus vaccinia.
Format: functional, organism-based
In short: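 Confluent human embryonic lung fibroblast monolayers in 96-well plates were infected with 100 CCID50 of virus or, for VZV, 20 PFU, in the presence of varying compound concentrations. For HCMV/VZV-type assays, residual virus was removed after 1–2 h before compound addition. Cytopathicity or plaque formation was scored once complete in untreated infected controls. […] Highest concentration tested was 100 μM.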

| Compound | EC50 |
| --- | --- |
| C#C[C@@]1(O)[C@@H](CO)O[C@@H](n2ccc3c(Cl)ccnc32)[C@@H]1O | > 100 µM |
| C#C[C@@]1(O)[C@@H](CO)O[C@@H](n2cc(Br)c3c(Cl)ccnc32)[C@@H]1O | > 100 µM |
| CC[C@@]1(O)[C@@H](CO)O[C@@H](n2cc(Cl)c3c(N)ncnc32)[C@@H]1O | 0.73 µM |
| C#C[C@@]1(O)[C@@H](CO)O[C@@H](n2cc(I)c3c(Cl)ccnc32)[C@@H]1O | > 100 µM |
| C#C[C@@]1(O)[C@@H](CO)O[C@@H](n2cc(Cl)c3c(Cl)ccnc32)[C@@H]1O | > 100 µM |
| Nc1nc2c(ncn2COCCO)c(=O)[nH]1 [ACYCLOVIR] | > 250 µM |
| Nc1nc2c(ncn2COC(CO)CO)c(=O)[nH]1 [GANCICLOVIR] | > 100 µM |
